# Reference: ChEMBL document CHEMBL2146427, “Protective effects of hyperoside against carbon tetrachloride-induced liver damage in mice” (2011)
# Calls of active or inactive are those of the source. No cut-off for these calls is given here.
# Key:
# [1] = test system: Mus musculus; assay: Hepatoprotective activity against CCL4-induced liver damage in ICR mouse assessed as reduction in CCL-induced COX2 protein expression at 100 mg/kg, ip dosed 30 mins before and 2 hrs post CCL4 challenge and measured 24 hrs post CCL4 challenge by Western blot; assay type: functional, organism-based; design: dose 100 mg/kg
# [2] = test system: Mus musculus; assay: Hepatoprotective activity against CCL4-induced liver damage in ICR mouse assessed as reduction in CCL-induced iNOS mRNA expression at 100 mg/kg, ip dosed 30 mins before and 2 hrs post CCL4 challenge and measured 24 hrs post CCL4 challenge by RT-PCR; assay type: functional, organism-based; design: dose 100 mg/kg
# Method in brief: (§1)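 Liver total RNA (Chomczynski–Sacchi), oligo(dT) primed reverse transcription, then PCR with 10 μM primers. Cycling was 94/56/72 °C, 30 s each, for 35 cycles (COX-2) or 30 cycles (HO-1), and 94/60/72 °C for 35 cycles (iNOS), with β-actin at 25 cycles. Products were run on 1.5% agarose and stained with ethidium bromide. Male ICR mice, 10 per group, fasted 16 h.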
# [3] = test system: Mus musculus; assay: Hepatoprotective activity against CCL4-induced liver damage in ICR mouse assessed as reduction in CCL-induced iNOS protein expression at 100 mg/kg, ip dosed 30 mins before and 2 hrs post CCL4 challenge and measured 24 hrs post CCL4 challenge by Western blot; assay type: functional, organism-based; design: dose 100 mg/kg
# [4] = test system: Mus musculus; assay: Hepatoprotective activity against CCL4-induced liver damage in ICR mouse assessed as reduction in CCL-induced TNFalpha production at 100 mg/kg, ip dosed 30 mins before and 2 hrs post CCL4 challenge and measured 24 hrs post CCL4 challenge by ELISA; assay type: functional, organism-based; design: dose 100 mg/kg
# Method in brief: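 Serum TNF-α measured by commercial ELISA on abdominal aortic blood drawn 24 h after ip CCl4 (20 μL/kg in olive oil). Male ICR mice, 10 per group, fasted 16 h; saline vehicle ip; mean ± SEM.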
# [5] = test system: Mus musculus; assay: Hepatoprotective activity against CCL4-induced liver damage in ICR mouse assessed as increase in CCL-induced nuclear Nrf2 protein level at 100 mg/kg, ip dosed 30 mins before and 2 hrs post CCL4 challenge and measured 24 hrs post CCL4 challenge by Western blot; assay type: functional, organism-based; design: dose 100 mg/kg
# Method in brief: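 Nuclear proteins were extracted from fresh liver with NE-PER, and 15 μg per lane was immunoblotted: nitrocellulose, 1 h milk block, primary antibody overnight at 4 °C, ECL, densitometry. Male ICR mice (25–30 g), 10 per group, fasted 16 h; CCl4 20 μL/kg ip in olive oil; sampled 24 h later.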
# [6] = test system: Mus musculus; assay: Hepatoprotective activity against CCL4-induced liver damage in ICR mouse assessed as augmentation of CCL-induced HO-1 mRNA expression at 100 mg/kg, ip dosed 30 mins before and 2 hrs post CCL4 challenge and measured 24 hrs post CCL4 challenge by RT-PCR; assay type: functional, organism-based; design: dose 100 mg/kg; method in brief: as §1
# [7] = test system: Mus musculus; assay: Hepatoprotective activity against CCL4-induced liver damage in ICR mouse assessed as augmentation of CCL-induced HO-1 protein expression at 100 mg/kg, ip dosed 30 mins before and 2 hrs post CCL4 challenge and measured 24 hrs post CCL4 challenge by Western blot; assay type: functional, organism-based; design: dose 100 mg/kg
# [8] = test system: Mus musculus; assay: Hepatoprotective activity against CCL4-induced liver damage in ICR mouse assessed as reduction in Kupffer cell hyperplasia at 100 mg/kg, ip dosed 30 mins before and 2 hrs post CCL4 challenge and measured 24 hrs post CCL4 challenge by hematoxylin-eosin staining based method; assay type: functional, organism-based; design: dose 100 mg/kg
# Method in brief: (§2)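 Left liver lobe fixed in 10% neutral-buffered formalin, paraffin-embedded, cut at 5 μm and stained with H&E. Scored blind for portal inflammation, hepatocellular necrosis and inflammatory infiltration across 100 random nonconsecutive fields. Male ICR mice; CCl4 20 μL/kg ip in olive oil; tissue taken at 24 h.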
# [9] = test system: Mus musculus; assay: Hepatoprotective activity against CCL4-induced liver damage in ICR mouse assessed as reduction in portal inflammation at 100 mg/kg, ip dosed 30 mins before and 2 hrs post CCL4 challenge and measured 24 hrs post CCL4 challenge by hematoxylin-eosin staining based method; assay type: functional, organism-based; design: dose 100 mg/kg; method in brief: as §2
# [10] = test system: Mus musculus; assay: Hepatoprotective activity against CCL4-induced liver damage in ICR mouse assessed as reduction in centrizonal necrosis at 100 mg/kg, ip dosed 30 mins before and 2 hrs post CCL4 challenge and measured 24 hrs post CCL4 challenge by hematoxylin-eosin staining based method; assay type: functional, organism-based; design: dose 100 mg/kg; method in brief: as §2
# [11] = test system: Mus musculus; assay: Hepatoprotective activity against CCL4-induced liver damage in ICR mouse assessed as […] level per gram of liver at 200 mg/kg, ip dosed 30 mins before and 2 hrs post CCL4 challenge and measured 24 hrs post CCL4 challenge (reference value: 4.8 +/- 0.3 umol/g liver); assay type: functional; conditions: route intraperitoneal
# [12] = test system: Mus musculus; assay: Hepatoprotective activity against CCL4-induced liver damage in ICR mouse assessed as […] level per gram of liver at 100 mg/kg, ip dosed 30 mins before and 2 hrs post CCL4 challenge and measured 24 hrs post CCL4 challenge (reference value: 4.8 +/- 0.3 umol/g liver); assay type: functional; conditions: route intraperitoneal
# [13] = test system: Mus musculus; assay: Hepatoprotective activity against CCL4-induced liver damage in ICR mouse assessed as […] level per gram of liver at 50 mg/kg, ip dosed 30 mins before and 2 hrs post CCL4 challenge and measured 24 hrs post CCL4 challenge (reference value: 4.8 +/- 0.3 umol/g liver); assay type: functional; conditions: route intraperitoneal
# [14] = test system: Mus musculus; assay: (§3) Hepatoprotective activity against CCL4-induced liver damage in ICR mouse assessed as […] level per mg protein at 200 mg/kg, ip dosed 30 mins before and 2 hrs post CCL4 challenge and measured 24 hrs post CCL4 challenge by TBARS detection based spectrophotometry (reference value: 3.2 +/- 0.5 nmol/mg protein); assay type: functional; conditions: route intraperitoneal
# [15] = test system: Mus musculus; assay: as §3, with “100” for “200”; assay type: functional; conditions: route intraperitoneal
# [16] = test system: Mus musculus; assay: Hepatoprotective activity against CCL4-induced liver damage in ICR mouse assessed as serum AST level at 200 mg/kg, ip dosed 30 mins before and 2 hrs post CCL4 challenge and measured 24 hrs post CCL4 challenge (reference value: 7518 +/- 426 U/L); assay type: functional; conditions: route intraperitoneal
# [17] = test system: Mus musculus; assay: Hepatoprotective activity against CCL4-induced liver damage in ICR mouse assessed as serum AST level at 100 mg/kg, ip dosed 30 mins before and 2 hrs post CCL4 challenge and measured 24 hrs post CCL4 challenge (reference value: 7518 +/- 426 U/L); assay type: functional; conditions: route intraperitoneal
# [18] = test system: Mus musculus; assay: Hepatoprotective activity against CCL4-induced liver damage in ICR mouse assessed as serum AST level at 50 mg/kg, ip dosed 30 mins before and 2 hrs post CCL4 challenge and measured 24 hrs post CCL4 challenge (reference value: 7518 +/- 426 U/L); assay type: functional; conditions: route intraperitoneal
# [19] = test system: Mus musculus; assay: Hepatoprotective activity against CCL4-induced liver damage in ICR mouse assessed as serum ALT level at 200 mg/kg, ip dosed 30 mins before and 2 hrs post CCL4 challenge and measured 24 hrs post CCL4 challenge (reference value: 10229 +/- 918 U/L); assay type: functional; conditions: route intraperitoneal
# [20] = test system: Mus musculus; assay: Hepatoprotective activity against CCL4-induced liver damage in ICR mouse assessed as serum ALT level at 100 mg/kg, ip dosed 30 mins before and 2 hrs post CCL4 challenge and measured 24 hrs post CCL4 challenge (reference value: 10229 +/- 918 U/L); assay type: functional; conditions: route intraperitoneal
# [21] = test system: Mus musculus; assay: Hepatoprotective activity against CCL4-induced liver damage in ICR mouse assessed as serum ALT level at 50 mg/kg, ip dosed 30 mins before and 2 hrs post CCL4 challenge and measured 24 hrs post CCL4 challenge (reference value: 10229 +/- 918 U/L); assay type: functional; conditions: route intraperitoneal
# [22] = test system: Mus musculus; assay: Hepatoprotective activity against CCL4-induced liver damage in ICR mouse assessed as reduction in CCL-induced COX2 mRNA expression at 100 mg/kg, ip dosed 30 mins before and 2 hrs post CCL4 challenge and measured 24 hrs post CCL4 challenge by RT-PCR; assay type: functional, organism-based; design: dose 100 mg/kg; method in brief: as §1
# [23] = test system: Mus musculus; assay: Hepatoprotective activity against CCL4-induced liver damage in ICR mouse assessed as liver MDA level per mg protein at 50 mg/kg, ip dosed 30 mins before and 2 hrs post CCL4 challenge and measured 24 hrs post CCL4 challenge by TBARS detection based spectrophotometry (reference value: 3.2 +/- 0.5 nmol/mg protein); conditions: route intraperitoneal
smiles,measurement,setting,value
O=c1c(O[C@@H]2O[C@H](CO)[C@H](O)[C@H](O)[C@H]2O)c(-c2ccc(O)c(O)c2)oc2cc(O)cc(O)c12 [HYPEROSIDE],Activity,[1],Active
same,Activity,[2],Active
same,Activity,[3],Active
same,Activity,[4],Active
same,Activity,[5],Active
same,Activity,[6],Active
same,Activity,[7],Active
same,Activity,[8],Active
same,Activity,[9],Active
same,Activity,[10],Active
same,Activity,[11],6 µmol
same,Activity,[12],5.2 µmol
same,Activity,[13],6.1 µmol
same,Activity,[14],1.4 nmol
same,Activity,[15],1.5 nmol
same,Activity,[16],5382 U/L
same,Activity,[17],5488 U/L
same,Activity,[18],6820 U/L
same,Activity,[19],7055 U/L
same,Activity,[20],7134 U/L
same,Activity,[21],10740 U/L
same,Activity,[22],Active
same,Activity,[23],2.4 nmol
